In ChEMBL document CHEMBL3286188 (J Med Chem, 2014) one finds Activity and inhibition data, which are given here for nine compounds.

For assay [1], the target named is T1, Estrogen receptor (Homo sapiens) (UniProt P03372).
T1 sequence (whole entry): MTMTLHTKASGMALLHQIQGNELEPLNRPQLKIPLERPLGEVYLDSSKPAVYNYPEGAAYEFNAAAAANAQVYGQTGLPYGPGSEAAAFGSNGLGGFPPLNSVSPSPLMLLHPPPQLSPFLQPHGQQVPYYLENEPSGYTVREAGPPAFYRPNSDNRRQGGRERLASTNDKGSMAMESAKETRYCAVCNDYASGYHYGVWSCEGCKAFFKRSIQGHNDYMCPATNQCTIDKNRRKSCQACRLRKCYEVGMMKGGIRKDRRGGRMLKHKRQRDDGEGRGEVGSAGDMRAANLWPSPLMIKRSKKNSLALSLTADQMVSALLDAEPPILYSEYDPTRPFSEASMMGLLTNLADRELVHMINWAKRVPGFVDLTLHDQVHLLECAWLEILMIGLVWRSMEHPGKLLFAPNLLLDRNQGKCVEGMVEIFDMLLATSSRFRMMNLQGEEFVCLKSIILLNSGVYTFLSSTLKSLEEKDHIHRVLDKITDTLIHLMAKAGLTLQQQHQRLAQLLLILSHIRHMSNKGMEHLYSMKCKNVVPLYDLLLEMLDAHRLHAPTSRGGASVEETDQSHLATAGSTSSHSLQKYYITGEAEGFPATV
Nature of the assay: Agonist activity at ER in human MCF7:WS8 cells assessed as increase in cell growth by measuring DNA level at 10^-6 M after 7 days by fluorescence analysis. It is filed as cell-based. Put shortly:
(§1)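 MCF-7:WS8 cells kept 3 days in phenol red-free RPMI 1640 with 10% charcoal-stripped serum, then seeded at 10 000 cells/well. Next day treated with serial dilutions (10–12 to 10–6 M) or single therapeutic-level concentrations in estrogen-free medium. Medium changed every 2 days, 7 days total, triplicate points.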

In assay [2] the target is T1, Estrogen receptor (Homo sapiens). Nature of the assay: Antagonist activity at ER in human MCF7:WS8 cells assessed as inhibition of estradiol-induced cell growth by measuring DNA level after 7 days treated at highesy drug concentration by fluorescence analysis. It is filed as cell-based.
The target is the same in assay [3]. Nature of the assay: Agonist activity at ER in human MCF7:WS8 cells assessed as cell growth by measuring DNA level at 0.56 X 10^-9 M after 7 days by fluorescence analysis. It is filed as cell-based. In short, it runs like this:
as §1

Assay [4] shares this target. In words: Agonist activity at ER in human MCF7:WS8 cells assessed as increase in pS2 gene expression at 10^-6 M after 48 hrs by RT-PCR analysis. It is filed as cell-based. Put shortly: (§2)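 After 3 days estrogen starvation, MCF-7:WS8 cells were seeded at 300 000 cells/well and treated for 48 h, then harvested in Trizol. pS2, GREB1 and PgR mRNA measured by real-time PCR with primers checked by single-peak dissociation curves.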

Assay [5] has the same target. Nature of the assay: Agonist activity at ER in human MCF7:WS8 cells assessed as increase in GREB1 gene expression at 10^-6 M after 48 hrs by RT-PCR analysis. It is filed as cell-based. In short, it runs like this:
as §2

Assay [6] shares this target. Nature of the assay: Agonist activity at ER in human MCF7:WS8 cells assessed as increase in PgR gene expression at 10^-6 M after 48 hrs by RT-PCR analysis. It is filed as cell-based. In short, it runs like this:
as §2

The target is the same in assay [7]. Nature of the assay: Antagonist activity at ER in human MCF7:WS8 cells assessed as inhibition of estradiol-induced cell growth by measuring DNA level at 10^-6 M after 7 days by fluorescence analysis. It is filed as cell-based.
A short description of assay [8]: Effect on ER-alpha protein level in human MCF7:WS8 cells at 1 nM after 24 hrs by Western blot analysis. It is filed as functional. Put shortly:
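Cells estrogen-starved 3 days in phenol red-free RPMI 1640, 3 million seeded per 10 cm dish, treated 24 h. Lysates (20 μg protein by BCA) run on 4–12% Bis-Tris gels, blotted to nitrocellulose, probed with rabbit anti-ERα and anti-β-actin, detected by ECL. Densitometry normalized to β-actin, background subtracted, vehicle = 100%. Three independent experiments.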

Assay [9] addresses T1, Estrogen receptor (Homo sapiens). In words: Antagonist activity at ER in human MCF7:WS8 cells assessed as inhibition of estradiol-induced cell growth by measuring DNA level after 7 days by fluorescence analysis. It is filed as cell-based. The following applies: concentration not given here.
The target is the same in assay [10]. Nature of the assay: Agonist activity at ER in human MCF7:WS8 cells assessed as cell growth by measuring DNA level at 1.17 X 10^-9 M after 7 days by fluorescence analysis. It is filed as cell-based. Put shortly: as §1

Calls of active or inactive are those of the source. The calls are words filed in the database; no cut-off is given here.

As usually defined, the inhibition is how much of the control response was suppressed.

As to `CN(C)CCOc1ccc2c(c1)CCCC(c1ccccc1)=C2c1ccc(O)cc1`, the result in assay [1], in assay [4], in assay [5] and in assay [6] was Active. In assay [2], the inhibition stood at 20%. In addition, the outcome in [3] was inactive.
`CCOc1ccc(C2=C(c3ccccc3)CCCc3cc(O)ccc32)cc1`: the result in assay [1], in [4], in [5] and in assay [6] was Active. The inhibition in assay [2] and in assay [7] was 20% in each case.
On to `C[C@]12CC[C@@H]3c4ccc(O)cc4CC[C@H]3[C@@H]1CC[C@@H]2O` [ESTRADIOL], for which, in assay [8], the Activity was 60%.
As for `COc1ccc2c(c1)CCCC(c1ccccc1)=C2c1ccc(O)cc1`, the outcome in assay [1], in assay [4], in assay [5] and in assay [6] was Active. Also, the inhibition in assay [2] came to 20%.
On to `CCOc1ccc2c(c1)CCCC(c1ccccc1)=C2c1ccc(O)cc1`, for which the result in assay [1], in [4], in assay [5] and in assay [6] was Active. Besides, the inhibition in assay [2] worked out at 20%.
Turning to `CCC(=C(c1ccc(O)cc1)c1ccc(O)cc1)c1ccccc1`, the result in assay [1], in [4], in assay [5] and in [6] was Active. In addition, in assay [2], the inhibition worked out at 20%.
`COc1ccc(C2=C(c3ccccc3)CCCc3cc(O)ccc32)cc1`: the result in assay [1], in [4], in assay [5] and in assay [6] was Active. Further, in [2], the inhibition was found to be 20%.
As to `CNCCOc1ccc2c(c1)CCCC(c1ccccc1)=C2c1ccc(O)cc1`, the inhibition in [9] and in assay [2] was 10% throughout. Moreover, in [10], the result was inactive. Also, the result in assay [4], in [5] and in [6] was Active.
For the compound `CCC(=C(c1ccc(O)cc1)c1ccc(O)cc1)c1ccc(O)cc1`, the inhibition in assay [2] was 20%. In addition, the result in assay [4], in [5] and in assay [6] was Active.
